ZTA counter: ZTA (EBV) inhibition in EBNA-1 counter-screen; ZTA-DNA binding, fluorescence polarization; P03206; inhibition, % at 11 µM; 0.15% of 320,000 active; AID 2234; in the data active = inhibition above about 33%
HCV core dimer: HCV core protein dimerization inhibition; TR-FRET GST/Flag-core106 dimerization, 1536-well; inhibition, % at 5 µM; 0.33% of 300,000 active;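 active = inhibition above the mean of all tested compounds plus 3 SD, set per screening campaign, cut at about 45% in these data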
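Material: GST/Flag-tagged HCV core106 proteins. Incubation: 4 h, 22.5 °C incubation. Read-out basis: inhibition (%) from 671 over 617 nm ratio. Measured by: TR-FRET, excitation 340 nm, emission 617 and 671 nm.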
EBNA-1 inh: blocks EBNA-1 binding to DNA | AID 1950 | inhibition, % at 14.8 µM | 0.34% of 300,000 active | EBNA-1 DNA binding, fluorescence polarization; in the data active = inhibition above about 28%
HCV NS3 hel inh: blocks Hepatitis C virus NS3 helicase unwinding | 0.56% of 290,000 active | NS3 helicase DNA unwinding, Cy5 molecular beacon fluorescence | inhibition, % at 10.9 µM | AID 1800;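 active = inhibition above the mean of all tested compounds plus 3 SD, set per campaign, cut at about 35% in these data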
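System: HCV NS3 helicase fragment; control set: DMSO and thioflavine S; technique: Cy5 fluorescence at 0 and 60 min, beacon hairpin quenching; reagent: beacon DNA duplex substrate plus ATP; replicates: singlicate; schedule: 1 h reaction at 25 °C, ATP-initiated; medium: MOPS buffer pH 6.5 with MgCl2, DTT, Tween20, BSA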
EBV gp42 block: blocks Epstein-Barr virus glycoprotein 42 binding; inhibition, % (tested at 21.74 µM); Q1HVG2; Fluorescence polarization binding assay, mP read-out; AID 1085; 0.42% of 220,000 active; in the data active = inhibition above about 50%
Target sequence (Q1HVG2 whole entry, looked up): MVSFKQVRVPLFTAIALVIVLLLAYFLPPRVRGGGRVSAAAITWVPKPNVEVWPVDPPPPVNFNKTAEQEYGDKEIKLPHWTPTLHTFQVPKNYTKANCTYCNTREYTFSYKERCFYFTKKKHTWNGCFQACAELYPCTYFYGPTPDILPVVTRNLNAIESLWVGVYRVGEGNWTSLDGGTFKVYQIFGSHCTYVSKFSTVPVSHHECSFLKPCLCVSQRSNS
GPR7 antagonist: blocks human GPR7 receptor signaling. P48145. GPR7-expressing cells, fluorescence antagonist assay. inhibition, % at 4.4 µM. 1.1% of 290,000 active. AID 1861; in the data active = inhibition above about 16%, passing the limit was not always enough;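 also: cells stimulated with the agonist NPW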
Target sequence (P48145 whole entry, looked up): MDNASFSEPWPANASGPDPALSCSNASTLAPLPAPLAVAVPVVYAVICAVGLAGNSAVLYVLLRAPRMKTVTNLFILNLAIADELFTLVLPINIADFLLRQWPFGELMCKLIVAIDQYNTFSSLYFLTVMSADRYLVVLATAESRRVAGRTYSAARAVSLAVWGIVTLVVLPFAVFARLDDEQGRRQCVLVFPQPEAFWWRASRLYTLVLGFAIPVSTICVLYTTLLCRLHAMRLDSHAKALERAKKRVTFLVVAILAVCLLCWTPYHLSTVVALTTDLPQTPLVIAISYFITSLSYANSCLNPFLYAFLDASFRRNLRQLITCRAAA
Hits are given with their value; 0 = inactive; - = not tested or not shown. Sampled rows, rich in hits. Any-hit rate of the full collection: about 2.3%.

SMILES	ZTA counter	HCV core dimer	EBNA-1 inh	HCV NS3 hel inh	EBV gp42 block	GPR7 antagonist
O=C(NCC1CCCO1)c1nc(Cn2ccc([N+](=O)[O-])n2)no1 (centres undefined)	0	0	0	0	-	0
O=C(CNC(=O)c1ccc(Cl)c([N+](=O)[O-])c1)OC1CCCCC1=O (centres undefined)	0	0	0	-	-	-
Cc1ccc(-c2nn(-c3ccccc3)cc2CO)cc1	0	0	0	0	-	0
Cc1cccc(N2C(S)=C(C#N)C(=O)NC2c2ccco2)c1 (centres undefined)	0	0	0	0	0	0
CC(=O)O[C@@H]1[C@@H](OC(C)=O)[C@H](n2ccc3cc([N+](=O)[O-])ccc32)OC[C@@H]1OC(C)=O	0	0	0	0	0	0
COc1ccccc1Nc1nc2ccc(C)cc2cc1C#N	0	0	0	0	57.2	0
COC(=O)c1c(N)sc(C(=O)NCCc2ccccc2)c1C	-	-	-	0	-	0
COc1ccc(CCn2c(-c3ccco3)nc3nc4ccccc4nc32)cc1	0	56	0	0	0	0
COc1ccc(N2CCN(C(=O)Cc3ccc(Br)cc3)CC2)cc1	0	0	0	0	0	0
Cn1c(C(=O)OCC(=O)NCc2ccco2)cc2sccc21	0	0	0	0	0	0
Cc1c(C(=O)NCCSCc2c(F)cccc2Cl)cnn1-c1ccc(Cl)cc1	0	0	0	0	51.9	0
COc1ccc(CNC(=O)COc2cc(O)c3c(c2)OC(C)(C)CC3=O)cc1	0	0	0	0	-	0
O=[N+]([O-])c1cc(/C=N\Nc2nccs2)ccc1O	-	-	-	0	93	0
COC(=O)c1cc(NC(=O)c2ccccc2)c(=O)oc1/C=C/Nc1ccc(Oc2ccccc2)cc1	-	-	-	0	186	0
COc1ccc(Br)cc1/C=c1\sc2nc(-c3ccco3)nn2c1=O	0	57.2	0	-	-	-
C/C(N)=C(/C#N)C(=O)CSc1nnc(COc2cc(C)ccc2C)o1	53	0	38	0	0	0
CCOc1ccc(C(C)=O)cc1CSC(=N)N	0	0	0	0	0	0
CCc1cccc(NS(=O)(=O)c2c(C)nc3sc(CC)nn3c2=O)c1	0	0	0	0	-	20.8
Cc1cccc(C)c1NC(=O)CN(C)C(=O)Cc1cccc(C(F)(F)F)c1	0	0	0	0	-	0
O=C1C2C3C=CC(C3=C(c3ccccc3)c3ccccc3)C2C(=O)N1CCO (centres undefined)	0	0	0	0	0	0
CC(=O)N1/C(=C/c2ccc(N(C)C)cc2)C(=O)c2ccccc21	-	-	-	0	0	28.4
Cc1ccc2nc(NC(=O)c3ccc(N4C(=O)CCC4=O)cc3)sc2c1	0	48	35	0	0	0
COC(=O)C1CSC(C(=O)OC)N1C(=O)CN1CCN(c2ccc(OC)cc2)CC1 (centres undefined)	0	0	0	0	0	0
Cc1ccc(S(=O)(=O)N2CCOCC2)cc1C(=O)NC(=S)N1CC(C)OC(C)C1 (centres undefined)	0	0	0	0	0	0
Cc1nn(-c2cccc(Cl)c2)c(Cl)c1/C=N/NC(=O)c1cccs1	0	0	0	0	0	0
SMILES	ZTA counter	HCV core dimer	EBNA-1 inh	HCV NS3 hel inh	EBV gp42 block	GPR7 antagonist
O=C(Nc1ccc(-n2cnnn2)cc1)C1CCC1	0	0	0	0	89	0
Cc1cccc(OCC(=O)NNC(=O)C2CCCCC2C(=O)O)c1 (centres undefined)	0	0	0	0	0	0
COc1ccccc1/C=C(/CC(=O)NCc1ccc(F)cc1)c1nc2ccccc2s1	0	67	0	0	0	0
Cc1ccc2cccc(OCC(=O)N3CC(C)CC(C)C3)c2n1 (centres undefined)	0	0	0	0	0	17
CC(O)CNc1cnccn1 (centres undefined)	0	0	0	0	0	0
CN(C)CC(CCC(CN(C)C)C(=O)c1ccccc1)C(=O)c1ccccc1 (centres undefined)	-	-	-	0	0	37.9
O=C(Cc1csc(-c2ccccc2)n1)NCc1cccs1	0	0	0	0	0	0
c1ccc(-c2ccnc3nc(N4CCN(c5ccccc5)CC4)nn23)cc1	0	0	0	0	72	0
N#Cc1sc2nc(-c3ccccc3)cc(-c3ccco3)c2c1N	0	49.5	0	0	0	0
COCCN(C(=O)C1CC(=O)N(Cc2ccc(C)cc2)C1)c1c(N)n(CC(C)C)c(=O)[nH]c1=O (centres undefined)	0	-	-	-	-	-
O=c1oc2ccc(Cl)cc2nc1/C=C(\O)c1ccco1	0	0	0	0	0	0
COc1ccc(OC)c(/C=C2\SC(=S)N(Cc3cccnc3)C2=O)c1	0	0	0	0	142.4	0
CCOc1ccc(/C=C/C2=Cc3c(sc(NC(=O)CSc4n[nH]c(N)n4)c3C#N)C(C)(C)C2)cc1	0	71.6	0	0	0	0
O=C(NCc1ccco1)C1Cc2ccccc2CN1S(=O)(=O)c1ccccc1F (centres undefined)	0	55	0	0	-	0
CCN(CC)c1ccc2c(c1)oc(=O)c1c(Cl)cc(=O)oc12	0	0	0	0	54	0
Cc1cc(C)n2nc(SCc3cc(=O)oc4cc(O)ccc34)nc2n1	0	74	0	0	0	0
CCN(c1ccc(C)cc1C)S(=O)(=O)c1nnc(NC(=O)C(C)(C)C)s1	0	0	0	0	-	0
OCC[C@@H]1C[C@@H](O)[C@H](O)[C@@]2(CCCCO2)O1	0	0	0	-	-	-
O=C(NCC(c1ccco1)N1CCOCC1)c1ccccc1 (centres undefined)	0	0	0	-	-	-
O=C1/C(=C/c2cccnc2)CCC/C1=C\c1cccnc1	38.4	0	0	0	0	0
CCOc1ccc(S(=O)(=O)N2CCN(C(=O)c3ccccc3Cc3ccccc3)CC2)cc1	0	0	0	-	-	-
O=S(=O)(c1ccc(NC(=S)N/N=C/c2ccc(Oc3ccccc3)cc2)cc1)N1CCOCC1	0	0	0	0	0	0
Cc1cc(C)n2nc(SCc3ccccc3)nc2n1	0	0	0	0	0	0
O=C(Nc1ccccc1Cl)c1cnccn1	0	0	0	0	0	0
O=C(CN1CCN(CC(=O)Nc2ccccc2F)CC1)Nc1ccc2c(c1)OCCO2	0	0	0	0	0	0
SMILES	ZTA counter	HCV core dimer	EBNA-1 inh	HCV NS3 hel inh	EBV gp42 block	GPR7 antagonist
CCC(CO)NCc1ccc(-c2ccccc2)cc1 (centres undefined)	0	0	0	0	0	0
CS(=O)(=O)N(CC(=O)NCCc1ccccc1)c1cccc([N+](=O)[O-])c1	0	0	0	0	0	0
O=C(C1=NN(c2ccccc2)C2C(=O)N(c3cccc(Cl)c3)C(=O)C12)c1ccccc1 (centres undefined)	0	0	0	0	74.1	0
CC(=O)[C@H]1[C@@H]2C(=O)N(c3cccc(Cl)c3)C(=O)[C@@H]2[C@H]2c3ccccc3C=CN21	0	58	0	0	0	0
Cc1cccc(NC(=O)CSc2nnnn2C)n1	0	0	0	0	75	0
O=C(c1ccc2c(c1)OCCO2)N1CCN(Cc2ccccc2)CC1	0	0	0	0	0	0
